According to ChEMBL document CHEMBL1828611, “Bisphosphonamidate clodronate prodrug exhibits potent anticancer activity in non-small-cell lung cancer cells” (J Med Chem, 2011):
Calls of active or inactive are those of the source. The rule behind the calls is not given here.

Key:
[1] = tested on: A549; experiment: Drug uptake in human A549 cells at 30 uM after 8 hrs using MTBSTFA by LC/MS/MS analysis; type: ADME, cell-based; settings: a549, 8 h
Method in brief: (§1)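 A549 cells, plated at 1.3 × 10^5 per well, dosed for 8 h, PBS-washed, trypsinized, counted by trypan blue, then pellets PBS-washed and frozen at −80°C. Lysate was derivatized with MTBSTFA to tetra-silyl bisphosphonate for 1 h, cooled, diluted 1:5 in acetonitrile, and analysed by LC-MS-MS (C18, isocratic acetonitrile/water 70:30, 0.1% formic acid, 0.2 mL/min). Detection was qualitative.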

[2] = tested on: A549; experiment: Cell cycle arrest in human A549 cells assessed as accumulation of cells in G2 phase after 24 hrs measured using propidium iodide staining by FACS analysis; type: functional, cell-based
[3] = tested on: A549; experiment: Anticancer activity against human A549 cells assessed as growth inhibition up to 1 mM by MTS assay; type: functional, cell-based
Method in brief: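 A549 cells, plated at 1.5 × 10^3 per well and left to adhere overnight, treated for 24, 48 or 72 h with compounds serially diluted in DMSO (1% DMSO final). MTS dye was added for 40 min to 2 h and absorbance read at 490 nm. Values were expressed as percent of vehicle control; IC50 was taken from nonlinear dose-response fitting.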

[4] = tested on: A549; experiment: Anticancer activity against human A549 cells assessed as reduction in cell viability after 72 hrs by crystal voilet staining; type: functional, cell-based
Method in brief: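 A549 cells were plated at 1.7 × 10^4 per well in 6-well plates and dosed from 100X DMSO stocks (final 1% DMSO). After 72 h cells were washed twice with PBS, stained 5–15 min with 0.5% crystal violet in 95% EtOH, rinsed with cold water and air-dried.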

[5] = tested on: A549; experiment: Cell cycle arrest in human A549 cells assessed as accumulation of cells in G1 phase at 3 uM after 72 hrs measured using propidium iodide staining by FACS analysis; type: functional, cell-based
Method in brief: (§2)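 A549 cells were plated at 6.7 × 10^4 per well in 6-well plates and dosed at 0, 3 or 10 μM for 72 h (final 1% DMSO). Cells were fixed in cold 70% ethanol, then stained with 10 μg/mL propidium iodide plus RNase A for 30 min at 37°C.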

[6] = tested on: A549; experiment: Cell cycle arrest in human A549 cells assessed as accumulation of cells in G1 phase at 10 uM after 72 hrs measured using propidium iodide staining by FACS analysis; type: functional, cell-based; method in brief: as §2
[7] = tested on: A549; experiment: Antiproliferative activity against human A549 cells after 48 hrs by MTS assay; type: functional, cell-based; settings: A549, 48 h
Method in brief: (§3)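 A549 cells were seeded at 1.5 × 10^3 per well, adhered overnight, and treated over 0.2–300 μM (final 1% DMSO). After treatment, MTS was added for 40 min–2 h and A490 read. Absorbance was converted to percent of vehicle control, and IC50 was obtained by nonlinear dose-response fit.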

[8] = tested on: A549; experiment: Anticancer activity in human A549 cells assessed as decrease in viable cells after 24 hrs by trypan blue exclusion assay; type: functional
Method in brief: (§4)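 A549 cells (RPMI 1640, 10% FBS) were plated at 1.7 × 10^4 per well in 12-well plates, adhered overnight, and dosed from 100X DMSO stocks (final 1% DMSO). Floating and trypsinized cells were pooled, mixed 1:1 with 0.04% trypan blue and viable cells counted. Counts were expressed as percent of control per time point; EC50 is the concentration giving a 50% decrease in cell number.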

[9] = tested on: A549; experiment: Antiproliferative activity against human A549 cells after 24 hrs by MTS assay; type: functional, cell-based; settings: A549, 24 h; method in brief: as §3
[10] = tested on: A549; experiment: Anticancer activity in human A549 cells assessed as decrease in viable cells after 48 hrs by trypan blue exclusion assay; type: functional, cell-based; settings: A549, 48 h; method in brief: as §4
[11] = tested on: A549; experiment: Ratio of EC50 for human A549 cells after 48 hrs by trypan blue exclusion assay to IC50 for human A549 cells after 48 hrs by MTS assay; type: functional
[12] = tested on: A549; experiment: Anticancer activity against human A549 cells assessed as growth inhibition at 10 to 300 uM for 72 hrs followed by 48 hrs incubation after compound wash out; type: functional, cell-based
Method in brief: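 A549 cells exposed to 10, 30, 100 and 300 μM for 72 h, then washed to remove drug and given fresh drug-free medium; regrowth was checked after a further 48 h.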

[13] = tested on: A549; experiment: Cell cycle arrest in human A549 cells assessed as accumulation of cells in G1 phase at 3 uM after 72 hrs measured using propidium iodide staining by FACS analysis in presence of nocodazole; type: functional, cell-based
[14] = tested on: A549; experiment: Anticancer activity in human A549 cells assessed as decrease in viable cells after 72 hrs by trypan blue exclusion assay; type: functional, cell-based; settings: A549, 72 h; method in brief: as §4
[15] = tested on: A549; experiment: Antiproliferative activity against human A549 cells after 72 hrs by MTS assay; type: functional, cell-based; settings: A549, 72 h; method in brief: as §3
[16] = tested on: A549; experiment: Drug uptake in human A549 cells assessed per 10^4 cells at 30 uM after 8 hrs by LC/MS/MS analysis; type: ADME, cell-based; settings: a549, 8 h
Method in brief: (§5)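 A549 cells were plated at 1.3 × 10^5 per well in 6-well plates and treated at 0, 10 or 30 μM for 8 h. Cells were washed, trypsinized and counted by trypan blue, and pellets were frozen. Lysates in acetonitrile with temazepam internal standard were analysed by LC-MS-MS on a C18 column (isocratic acetonitrile/water 60:40, 0.1% formic acid). Results are reported as ng/10^4 cells.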

[17] = tested on: A549; experiment: Prodrug conversion in human A549 cells assessed as intracellular formation of methylenebis(hydrogen phosphonate) at 10 to 30 uM after 8 hrs using MTBSTFA by LC/MS/MS analysis; type: ADME, cell-based; settings: a549, 8 h; method in brief: as §1
[18] = tested on: A549; experiment: Drug uptake in human A549 cells after 8 hrs by LC/MS/MS analysis; type: ADME, cell-based; settings: a549, 8 h; method in brief: as §5
[19] = tested on: A549; experiment: Drug uptake in human A549 cells assessed per 10^4 cells at 10 uM after 8 hrs by LC/MS/MS analysis; type: ADME, cell-based; settings: a549, 8 h; method in brief: as §5

Row | Compound | IC50 [7] | Activity [8] | IC50 [9] | EC50 [10] | Ratio IC50 [11] | EC50 [14] | IC50 [15] | other results
1 | O=P(O)(O)CP(=O)(O)O [MEDRONIC ACID] |  |  |  |  |  |  |  | Drug uptake [1]: Active
2 | COC(=O)Nc1nc2cc(C(=O)c3cccs3)ccc2[nH]1 |  |  |  |  |  |  |  | Activity [2]: Active
3 | O=P(O)(O)C(Cl)(Cl)P(=O)(O)O |  |  |  |  |  |  |  | growth inhibition (GI) [3]: inactive
4 | CN(CCCCCl)P(=O)(OCc1ccc([N+](=O)[O-])cc1)C(Cl)(Cl)P(=O)(OCc1ccc([N+](=O)[O-])cc1)N(C)CCCCCl (stereo unspecified) | 5.2 µM | 57% | 7.6 µM | 19 µM | 3.6 | 16 µM | 4.4 µM | Activity [4]: Active; Activity [5]: Active; Activity [6]: Active; growth inhibition (GI) [12]: Active; Activity [13]: Active
5 | CN(CCCCCl)P(=O)(CP(=O)(OCc1ccc([N+](=O)[O-])cc1)N(C)CCCCCl)OCc1ccc([N+](=O)[O-])cc1 (stereo unspecified) | 15 µM | <50% | 17 µM | 24 µM | 1.6 | 25 µM | 13 µM | Drug uptake [16]: 169.3 ng; Activity [17]: Active; Drug uptake [18]: Dose-dependent effect; Drug uptake [19]: 68.6 ng
